# Measurements: ChEMBL document CHEMBL4130635, “2,4-Diaminoquinazolines as Dual Toll-like Receptor (TLR) 7/8 Modulators for the Treatment of Hepatitis B Virus” (J Med Chem, 2018)
# Calls of active or inactive are those of the source. No cut-off for these calls is given here.
# What was measured:
# Cytochrome P450 2D6 = Cytochrome P450 2D6 (Homo sapiens, UniProt P10635); assay: Inhibition of CYP2D6 (unknown origin); type: ADME
# [1] = Intrinsic clearance in mouse liver microsomes assessed per mg protein at 1 uM up to 60 mins; type: ADME, microsome; details: read-out: CLH
# [2] = Stability in rat hepatocytes assessed compound turnover at 1 uM after 60 mins; type: ADME, cell-based, Hepatocyte; details: read-out: Drug metabolism
# [3] = Cmax in C57BL/6J mouse plasma at 1 mg/kg, po by LC-MS analysis; type: ADME, organism-based; design: dose 1 mg/kg, route oral
# Procedure, shortened: (§1)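 Healthy C57BL/6 mice, groups of 15, given a single oral dose (0.3, 1, 3, 10 or 30 mg/kg) in 20% HP-β-CD. Blood drawn at 0.5 h. Three mice per group sacrificed at 0.5, 1, 2, 4 or 7 h, and compound in plasma and liver measured by LC−MS. Values rounded to whole numbers.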
# [4] = Cmax in C57BL/6J mouse liver at 0.3 mg/kg, po by LC-MS analysis; type: ADME, organism-based; design: dose 0.3 mg/kg, route oral; procedure, shortened: as §1
# [5] = AUC (0 to last) in C57BL/6J mouse plasma at 10 mg/kg, po by LC-MS analysis; type: ADME, organism-based; design: dose 10 mg/kg, route oral, time 0 - last
# Procedure, shortened: (§2)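 Healthy C57BL/6 mice were dosed once by mouth at 0.3, 1, 3, 10 or 30 mg/kg in 20% HP-β-CD, in groups of 15 per dose. Three mice per group were sacrificed at 0.5, 1, 2, 4 or 7 h, and plasma and liver compound levels were measured by LC–MS. Values were rounded to whole numbers.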
# [6] = AUC (0 to last) in C57BL/6J mouse liver at 0.3 mg/kg, po by LC-MS analysis; type: ADME, organism-based; details: in vivo; procedure, shortened: as §2
# Liver [7] = assay: Upregulation of IP-10 mRNA expression levels in C57BL/6J mouse liver at 1 mg/kg, po by RT-qPCR analysis (reference value: 1); type: functional
# Liver [8] = assay: Upregulation of IP-10 mRNA expression levels in C57BL/6J mouse liver at 10 mg/kg, po by RT-qPCR analysis (reference value: 1); type: functional
# Plasma [9] = assay: Effect on cytokine profile in C57BL/6J mouse plasma assessed as IL-12p70 levels at 10 mg/kg, po by multiplex assay (reference value: 560 pg/ml); type: functional
# Procedure, shortened: (§3)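 Single oral gavage in 20% HP-β-CD to healthy C57BL/6 mice, groups of 15 at 0.3, 1, 3, 10 or 30 mg/kg. Three mice per group sacrificed at 0.5, 1, 2, 4 or 7 h. Plasma and liver cytokines by multiplex, maximum level reported, rounded to nearest multiple of 5.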
# Plasma [10] = assay: Effect on cytokine profile in C57BL/6J mouse plasma assessed as IFNgamma levels at 30 mg/kg, po by multiplex assay; type: functional; procedure, shortened: as §3
# Liver [11] = assay: Effect on cytokine profile in C57BL/6J mouse liver assessed as IFNgamma levels at 1 mg/kg, po by multiplex assay; type: functional, organism-based; procedure, shortened: as §3
# Liver [12] = assay: Effect on cytokine profile in C57BL/6J mouse liver assessed as IFNgamma levels at 30 mg/kg, po by multiplex assay; type: functional; procedure, shortened: as §3
# Plasma [13] = assay: Proinflammatory activity in C57BL/6J mouse plasma assessed as IL-1beta levels at 0.3 mg/kg, po by multiplex assay (reference value: 60 pg/ml); type: functional
# Plasma [14] = assay: Proinflammatory activity in C57BL/6J mouse plasma assessed as IL-1beta levels at 30 mg/kg, po by multiplex assay (reference value: 60 pg/ml); type: functional
# Liver [15] = assay: Proinflammatory activity in C57BL/6J mouse liver assessed as CXCL-1 levels at 1 mg/kg, po by multiplex assay (reference value: 25 pg/g); type: functional
# Liver [16] = assay: Proinflammatory activity in C57BL/6J mouse liver assessed as TNFalpha levels at 3 mg/kg, po by multiplex assay (reference value: 15 pg/g); type: functional
# Cynomolgus monkey [17] = assay: Plasma concentration in cynomolgus monkey at 3 mg/kg, po by LC-MS analysis; type: ADME, organism-based, Macaca fascicularis; details: in vivo
# Cynomolgus monkey [18] = assay: Induction of IFNalpha levels in cynomolgus monkey plasma at 30 mg/kg, po after 24 hrs by ELISA; type: functional, Macaca fascicularis
# Procedure, shortened: (§4)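 Healthy cynomolgus monkeys given single oral doses of 1, 3, 9 and 30 mg/kg, with a 2-week wash-out planned between doses. Systemic cytokine levels in plasma were sampled at 0.5, 1, 2, 4, 9 and 24 h postdose.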
# Cynomolgus monkey [19] = assay: Effect on cytokine profile in cynomolgus monkey plasma assessed as IL-15 levels at 3 mg/kg, po after 24 hrs by Luminex assay (reference value: 20 pg/ml); type: functional, Macaca fascicularis; procedure, shortened: as §4
# Cynomolgus monkey [20] = assay: Proinflammatory activity in cynomolgus monkey plasma assessed as TNFalpha levels at 1 mg/kg, po after 24 hrs by Luminex assay (reference value: 285 pg/ml); type: functional, organism-based; details: Macaca fascicularis
# Cynomolgus monkey [21] = assay: Proinflammatory activity in cynomolgus monkey plasma assessed as IL-6 levels at 3 mg/kg, po after 24 hrs by Luminex assay (reference value: 80 pg/ml); type: functional, Macaca fascicularis
# Cynomolgus monkey [22] = assay: Proinflammatory activity in cynomolgus monkey plasma assessed as IL-6 levels at 9 mg/kg, po after 24 hrs by Luminex assay (reference value: 80 pg/ml); type: functional, Macaca fascicularis
# Cynomolgus monkey [23] = assay: Proinflammatory activity in cynomolgus monkey plasma assessed as IL-6 levels at 30 mg/kg, po after 24 hrs by Luminex assay (reference value: 80 pg/ml); type: functional, Macaca fascicularis
# Cynomolgus monkey [24] = assay: Proinflammatory activity in cynomolgus monkey plasma assessed as IL-8 levels at 30 mg/kg, po after 24 hrs by Luminex assay (reference value: 430 pg/ml); type: functional, Macaca fascicularis
# Cynomolgus monkey [25] = assay: Activation of monocytes in cynomolgus monkey plasma assessed as upregulation of MCP1 levels at 9 mg/kg, po after 24 hrs by Luminex assay (reference value: 385 pg/ml); type: functional, Macaca fascicularis
# Cynomolgus monkey [26] = assay: Activation of Kupffer cells in cynomolgus monkey liver at 30 mg/kg, po after 72 hrs by CD68 staining-based immunohistochemical analysis; type: functional, organism-based; details: Macaca fascicularis
# Procedure, shortened: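 Three 2.5-year-old male naive cynomolgus monkeys were dosed orally at 30 mg/kg and euthanized 72 h later. FFPE liver sections were stained for CD68 by IHC, alongside sections from unrelated control animals. Positive cells were counted over a 30 mm² area and expressed per mm². Statistics used a one-tailed t test with Welch correction.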
# [27] = biological target: TLR7 and TLR8 (Homo sapiens) (UniProt Q9NYK1+Q9NR97); assay: Agonist activity at TLR7/8 in human PBMCs co-cultured with primary human hepatocytes infected with HBV genotype C for 12 days assessed as increase in IL-12p40 levels up to 5 uM measured after 42 days
# TLR7 and TLR8 (Homo sapiens), sequence (Q9NR97 whole entry, looked up): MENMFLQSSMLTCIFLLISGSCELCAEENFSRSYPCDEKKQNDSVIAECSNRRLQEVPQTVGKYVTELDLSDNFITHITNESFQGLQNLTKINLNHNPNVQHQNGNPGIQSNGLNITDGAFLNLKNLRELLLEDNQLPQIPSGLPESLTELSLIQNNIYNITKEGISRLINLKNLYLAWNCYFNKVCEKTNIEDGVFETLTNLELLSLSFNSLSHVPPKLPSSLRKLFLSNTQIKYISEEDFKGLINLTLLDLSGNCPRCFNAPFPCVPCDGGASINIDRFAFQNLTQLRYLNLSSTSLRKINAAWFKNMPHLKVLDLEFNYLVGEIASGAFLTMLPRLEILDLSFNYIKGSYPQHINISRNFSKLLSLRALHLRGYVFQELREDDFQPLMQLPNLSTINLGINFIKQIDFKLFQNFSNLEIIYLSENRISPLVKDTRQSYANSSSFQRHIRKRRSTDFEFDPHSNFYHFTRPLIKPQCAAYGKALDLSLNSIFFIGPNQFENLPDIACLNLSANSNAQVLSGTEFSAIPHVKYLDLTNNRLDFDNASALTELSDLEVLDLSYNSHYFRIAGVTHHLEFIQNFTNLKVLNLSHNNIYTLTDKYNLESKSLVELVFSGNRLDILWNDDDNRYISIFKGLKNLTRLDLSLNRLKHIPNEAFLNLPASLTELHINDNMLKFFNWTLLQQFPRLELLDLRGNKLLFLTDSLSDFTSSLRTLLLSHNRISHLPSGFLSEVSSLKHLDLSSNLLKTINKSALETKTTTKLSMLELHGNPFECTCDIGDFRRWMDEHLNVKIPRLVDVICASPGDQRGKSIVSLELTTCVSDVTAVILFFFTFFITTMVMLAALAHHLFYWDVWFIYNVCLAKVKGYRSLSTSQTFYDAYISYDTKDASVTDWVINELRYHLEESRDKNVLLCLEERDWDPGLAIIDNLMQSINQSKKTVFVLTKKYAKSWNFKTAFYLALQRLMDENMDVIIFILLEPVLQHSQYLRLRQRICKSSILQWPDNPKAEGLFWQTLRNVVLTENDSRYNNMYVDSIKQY
# TLR7 and TLR8 (Homo sapiens), sequence (Q9NYK1 whole entry, looked up): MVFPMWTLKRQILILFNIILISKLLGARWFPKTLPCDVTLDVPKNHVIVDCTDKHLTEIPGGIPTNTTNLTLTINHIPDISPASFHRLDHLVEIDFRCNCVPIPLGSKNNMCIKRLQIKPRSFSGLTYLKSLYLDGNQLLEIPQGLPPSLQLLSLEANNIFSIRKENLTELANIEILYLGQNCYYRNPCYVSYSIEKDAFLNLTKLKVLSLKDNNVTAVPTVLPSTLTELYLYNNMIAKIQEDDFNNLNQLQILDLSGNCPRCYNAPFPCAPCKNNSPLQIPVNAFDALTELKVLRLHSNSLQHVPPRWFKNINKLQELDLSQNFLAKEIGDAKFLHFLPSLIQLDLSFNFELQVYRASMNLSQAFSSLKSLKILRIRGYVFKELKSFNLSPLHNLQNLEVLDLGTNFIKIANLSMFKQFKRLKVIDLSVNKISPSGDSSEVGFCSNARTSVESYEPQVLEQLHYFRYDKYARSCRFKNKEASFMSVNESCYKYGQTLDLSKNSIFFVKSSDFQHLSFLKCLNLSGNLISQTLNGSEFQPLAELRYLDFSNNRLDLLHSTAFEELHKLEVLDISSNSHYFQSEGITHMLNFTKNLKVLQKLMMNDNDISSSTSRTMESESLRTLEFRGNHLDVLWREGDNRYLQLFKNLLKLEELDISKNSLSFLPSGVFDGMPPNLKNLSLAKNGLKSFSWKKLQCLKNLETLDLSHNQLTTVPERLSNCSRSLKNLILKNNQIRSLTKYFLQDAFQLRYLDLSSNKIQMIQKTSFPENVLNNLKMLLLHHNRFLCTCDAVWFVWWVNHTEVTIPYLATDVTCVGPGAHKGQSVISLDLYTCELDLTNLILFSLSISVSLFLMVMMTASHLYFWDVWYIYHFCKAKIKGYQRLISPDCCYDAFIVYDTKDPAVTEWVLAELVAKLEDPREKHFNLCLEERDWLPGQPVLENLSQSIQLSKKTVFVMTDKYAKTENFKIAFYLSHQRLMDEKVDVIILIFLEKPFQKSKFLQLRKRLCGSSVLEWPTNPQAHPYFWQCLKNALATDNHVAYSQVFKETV
# Hepatocyte = assay: Toxicity in human primary hepatocytes infected with HBV genotype C for 12 days followed by exposure to conditioned supernatant from at 5 uM compound treated PBMCs assessed as increase in AST level measured after 42 days relative to untreated control; type: cell-based; details: 1008 h
# Cynomolgus monkey [28] = assay: Toxicity in cynomolgus monkey assessed as clinical observation changes up to 30 mg/kg, po; type: organism-based, Macaca fascicularis; details: in vivo
# [29] = system: Toll-like receptor 7/8 (Homo sapiens); assay: Agonist activity at TLR7/8 in human PBMCs assessed as decrease in intracellular HBV-rcDNA levels in human hepatocytes infected with HBV genotype C for 12 days followed by exposure to conditioned supernatant from up to 5 uM compound treated PBMCs measured after 42 days
# Cytochrome P450 2D6, sequence (P10635 whole entry): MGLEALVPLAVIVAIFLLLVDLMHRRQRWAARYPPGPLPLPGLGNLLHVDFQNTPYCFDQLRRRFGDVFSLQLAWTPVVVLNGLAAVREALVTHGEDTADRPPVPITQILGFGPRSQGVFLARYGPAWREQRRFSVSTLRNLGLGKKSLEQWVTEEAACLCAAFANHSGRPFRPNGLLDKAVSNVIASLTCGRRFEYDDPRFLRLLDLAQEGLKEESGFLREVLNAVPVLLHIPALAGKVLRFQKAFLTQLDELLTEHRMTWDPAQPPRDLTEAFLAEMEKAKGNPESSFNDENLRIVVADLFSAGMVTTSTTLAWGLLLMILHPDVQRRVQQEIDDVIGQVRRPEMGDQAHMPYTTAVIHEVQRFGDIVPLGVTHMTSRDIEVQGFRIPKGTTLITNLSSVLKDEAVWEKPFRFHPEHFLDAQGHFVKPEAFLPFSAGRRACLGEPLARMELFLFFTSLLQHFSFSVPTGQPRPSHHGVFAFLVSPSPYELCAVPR
compound,measurement,setting,value
CCC[C@@H](CCO)Nc1nc(N)nc2c(F)cccc12,IC50,Cytochrome P450 2D6,5.7 µM
same,microsomal CLint at 1 µM,[1],100 µL/min/mg
same,"metabolised at 1 h, 1 µM",[2],96%
same,Cmax,[3],9 ng/mL
same,Cmax,[4],32 ng/g
same,AUC(0-t),[5],141 ng·h/mL
same,AUClast,[6],25 ng·h/g
same,fold change (FC),Liver [7],775
same,fold change (FC),Liver [8],800
same,Activity,Plasma [9],630 pg/mL
same,Activity,Plasma [10],1010 pg/mL
same,Activity,Liver [11],Below limit of detection
same,Activity,Liver [12],700 pg/g
same,Activity,Plasma [13],50 pg/mL
same,Activity,Plasma [14],70 pg/mL
same,Activity,Liver [15],6755 pg/g
same,Activity,Liver [16],2865 pg/g
same,Cp,Cynomolgus monkey [17],14 ng/mL
same,Activity,Cynomolgus monkey [18],>51200 pg/mL
same,Activity,Cynomolgus monkey [19],60 pg/mL
same,Activity,Cynomolgus monkey [20],Below limit of detection
same,Activity,Cynomolgus monkey [21],200 pg/mL
same,Activity,Cynomolgus monkey [22],2265 pg/mL
same,Activity,Cynomolgus monkey [23],5285 pg/mL
same,Activity,Cynomolgus monkey [24],1840 pg/mL
same,Activity,Cynomolgus monkey [25],8890 pg/mL
same,Activity,Cynomolgus monkey [26],Active
same,Activity,[27],Active
same,fold change (FC),Hepatocyte,2.6
same,Activity,Cynomolgus monkey [28],Non-Toxic
same,Activity,[29],Active
